Measured values from ChEMBL document CHEMBL1147862, “Studies on synthesis and pharmacological activities of 3,6-disubstituted-1,2,4-triazolo[3,4-b]-1,3,4-thiadiazoles and their dihydro analogues” (2007).

Columns and labels:
Format in all cases: functional
Rattus norvegicus [1] = experiment: Antiinflammatory activity in Wistar Albino rat assessed as inhibition of carrageenan-induced paw oedema at 20 mg/kg after 2 hrs relative to control
Procedure, shortened: (§1)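 Wistar albino rats, 150–200 g, six per group, dosed orally with a 20 mg/kg suspension; control gets 0.1 ml 1% gum acacia. After 30 min, 0.1 ml 1% carrageenan in saline is injected subplantar into the right hind paw. Paw volume is read by plethysmograph at 0–4 h. Inhibition = 100(1 − Vtest/Vcontrol) on mean volume increase.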

Staphylococcus aureus [2] = experiment: Antibacterial activity against Staphylococcus aureus at 30 ug/ml by agar plate diffusion technique; settings: read-out: IZ
Aspergillus niger [3] = experiment: Antifungal activity against Aspergillus niger at 10 ug/ml by paper disc method; settings: read-out: IZ
Bacillus subtilis [4] = experiment: Antibacterial activity against Bacillus subtilis at 30 ug/ml by agar plate diffusion technique; settings: read-out: IZ
Candida albicans [5] = experiment: Antifungal activity against Candida albicans at 10 ug/ml by paper disc method; settings: read-out: IZ
Candida albicans [6] = experiment: Antifungal activity against Candida albicans at 30 ug/ml by paper disc method; settings: read-out: IZ
Aspergillus niger [7] = experiment: Antifungal activity against Aspergillus niger at 30 ug/ml by paper disc method; settings: read-out: IZ
Aspergillus niger [8] = experiment: Antifungal activity against Aspergillus niger at 20 ug/ml by paper disc method; settings: read-out: IZ
Mus musculus [9] = experiment: Analgesic activity in Swiss mouse assessed as increase in reaction time at 20 mg/kg, po after 60 mins by Eddy's hot plate technique
Procedure, shortened: (§2)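 Swiss mice of either sex, 25–35 g, placed one at a time on a hot plate held at 55 °C. End point is paw licking or jumping, whichever comes first, with a 15 s cut-off to avoid paw injury. Reaction time is recorded and reported as percent increase in reaction time.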

Bacillus subtilis [10] = experiment: Antibacterial activity against Bacillus subtilis at 20 ug/ml by agar plate diffusion technique; settings: read-out: IZ
Rattus norvegicus [11] = experiment: Antiinflammatory activity in Wistar Albino rat assessed as inhibition of carrageenan-induced paw oedema at 20 mg/kg after 1 hr relative to control; procedure, shortened: as §1
Bacillus subtilis [12] = experiment: Antibacterial activity against Bacillus subtilis at 10 ug/ml by agar plate diffusion technique; settings: read-out: IZ
Escherichia coli [13] = experiment: Antibacterial activity against Escherichia coli at 10 ug/ml by agar plate diffusion technique; settings: read-out: IZ
Rattus norvegicus [14] = experiment: Antiinflammatory activity in Wistar Albino rat assessed as inhibition of carrageenan-induced paw oedema at 20 mg/kg after 4 hrs relative to control; procedure, shortened: as §1
Pseudomonas aeruginosa [15] = experiment: Antibacterial activity against Pseudomonas aeruginosa at 10 ug/ml by agar plate diffusion technique; settings: read-out: IZ
Staphylococcus aureus [16] = experiment: Antibacterial activity against Staphylococcus aureus at 10 ug/ml by agar plate diffusion technique; settings: read-out: IZ
Staphylococcus aureus [17] = experiment: Antibacterial activity against Staphylococcus aureus at 20 ug/ml by agar plate diffusion technique; settings: read-out: IZ
Mus musculus [18] = experiment: Analgesic activity in Swiss mouse assessed as increase in reaction time at 20 mg/kg, po after 30 mins by Eddy's hot plate technique; procedure, shortened: as §2
Pseudomonas aeruginosa [19] = experiment: Antibacterial activity against Pseudomonas aeruginosa at 20 ug/ml by agar plate diffusion technique; settings: read-out: IZ
Candida albicans [20] = experiment: Antifungal activity against Candida albicans at 20 ug/ml by paper disc method; settings: read-out: IZ
Escherichia coli [21] = experiment: Antibacterial activity against Escherichia coli at 30 ug/ml by agar plate diffusion technique; settings: read-out: IZ
Rattus norvegicus [22] = experiment: Antiinflammatory activity in Wistar Albino rat assessed as inhibition of carrageenan-induced paw oedema at 20 mg/kg after 3 hrs relative to control; procedure, shortened: as §1
Mus musculus [23] = experiment: Analgesic activity in Swiss mouse assessed as increase in reaction time at 20 mg/kg, po after 90 mins by Eddy's hot plate technique; procedure, shortened: as §2
Escherichia coli [24] = experiment: Antibacterial activity against Escherichia coli at 20 ug/ml by agar plate diffusion technique; settings: read-out: IZ
Pseudomonas aeruginosa [25] = experiment: Antibacterial activity against Pseudomonas aeruginosa at 30 ug/ml by agar plate diffusion technique; settings: read-out: IZ

Structure (SMILES) | inhibition in vivo at 20 mg/kg (Rattus norvegicus [1]) | zone of inhibition at 30 µg/mL (Staphylococcus aureus [2]) | zone of inhibition at 10 µg/mL (Aspergillus niger [3]) | zone of inhibition at 30 µg/mL (Bacillus subtilis [4]) | zone of inhibition at 10 µg/mL (Candida albicans [5]) | zone of inhibition at 30 µg/mL (Candida albicans [6]) | zone of inhibition at 30 µg/mL (Aspergillus niger [7]) | zone of inhibition at 20 µg/mL (Aspergillus niger [8]) | Activity (Mus musculus [9]) | zone of inhibition at 20 µg/mL (Bacillus subtilis [10]) | inhibition in vivo at 20 mg/kg (Rattus norvegicus [11]) | zone of inhibition at 10 µg/mL (Bacillus subtilis [12]) | zone of inhibition at 10 µg/mL (Escherichia coli [13]) | inhibition in vivo at 20 mg/kg (Rattus norvegicus [14]) | zone of inhibition at 10 µg/mL (Pseudomonas aeruginosa [15]) | zone of inhibition at 10 µg/mL (Staphylococcus aureus [16]) | zone of inhibition at 20 µg/mL (Staphylococcus aureus [17]) | Activity (Mus musculus [18]) | zone of inhibition at 20 µg/mL (Pseudomonas aeruginosa [19]) | zone of inhibition at 20 µg/mL (Candida albicans [20]) | also measured
Cc1occc1-c1nnc2sc(-c3ccnc(Cl)c3)nn12 | 15.3% | 19.2 mm | 7.38 mm | 20.4 mm | 7.26 mm | 21.9 mm | 20.7 mm | 14.3 mm | 11.35% | 14.6 mm | 10.1% | 7.82 mm | 7.48 mm | 27.1% | 7.79 mm | 7.82 mm | 14.7 mm | 6.04% | 13.8 mm | 14 mm | zone of inhibition at 30 µg/mL (Escherichia coli [21]): 20.2 mm; inhibition in vivo at 20 mg/kg (Rattus norvegicus [22]): 24.1%; Activity (Mus musculus [23]): 20.34%; zone of inhibition at 20 µg/mL (Escherichia coli [24]): 14.8 mm; zone of inhibition at 30 µg/mL (Pseudomonas aeruginosa [25]): 20.6 mm
Cc1cc(-c2nn3c(-c4ccoc4C)nnc3s2)c2ccccc2n1 | 13.4% | 17.9 mm | 6 mm | 17.1 mm | 5.84 mm | 19 mm | 17.4 mm | 13.5 mm | 11.35% | 12.5 mm | 7.23% | 7.38 mm | 6.28 mm | 26.3% | 6 mm | 7.1 mm | 13.7 mm | 6.04% | 11.8 mm | 12.6 mm | zone of inhibition at 30 µg/mL (Escherichia coli [21]): 17 mm; inhibition in vivo at 20 mg/kg (Rattus norvegicus [22]): 18.6%; Activity (Mus musculus [23]): 20.34%; zone of inhibition at 20 µg/mL (Escherichia coli [24]): 10.5 mm; zone of inhibition at 30 µg/mL (Pseudomonas aeruginosa [25]): 16.8 mm
Cc1occc1-c1nnc2sc(-c3cc(O)nc(O)c3)nn12 | 11.4% | 14.5 mm | 5.14 mm | 14.8 mm | 5.34 mm | 17.3 mm | 14.8 mm | 8.48 mm | 11.45% | 10.4 mm | 6.25% | 6.02 mm | 5.38 mm | 21.7% | 5.95 mm | 6.07 mm | 10.8 mm | 4.35% | 9.81 mm | 10 mm | zone of inhibition at 30 µg/mL (Escherichia coli [21]): 14.1 mm; inhibition in vivo at 20 mg/kg (Rattus norvegicus [22]): 16.5%; Activity (Mus musculus [23]): 19.35%; zone of inhibition at 20 µg/mL (Escherichia coli [24]): 8.79 mm; zone of inhibition at 30 µg/mL (Pseudomonas aeruginosa [25]): 14.2 mm
COc1ccc2[nH]cc(Cc3nn4c(-c5ccoc5C)nnc4s3)c2c1 | 20.1% | 13.3 mm | 5.06 mm | 14.2 mm | 5.62 mm | 13.5 mm | 13.1 mm | 9.8 mm | 24.76% | 9.61 mm | 16% | 5.82 mm | 5.16 mm | 30.8% | 5.36 mm | 4.85 mm | 9.1 mm | 13.84% | 9.62 mm | 10.8 mm | zone of inhibition at 30 µg/mL (Escherichia coli [21]): 14.2 mm; inhibition in vivo at 20 mg/kg (Rattus norvegicus [22]): 26.1%; Activity (Mus musculus [23]): 31.86%; zone of inhibition at 20 µg/mL (Escherichia coli [24]): 9.35 mm; zone of inhibition at 30 µg/mL (Pseudomonas aeruginosa [25]): 14.5 mm
